Screening results from PubChem BioAssay.
Hits are enriched below; roughly 2.2% of the tested compounds scored in any of these assays.
rCAG binder – binders of r(CAG) RNA repeats, primary screen, biochemical, fluorescence | r(CAG) RNA repeat, TO-PRO-1 dye displacement fluorescence | hit rate 1.3% among 370,000 | inhibition, % at 3 µM | AID 651821, 2012;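 active = inhibition above the plate cutoff, the mean of all test compounds on that plate plus 3 SD, cut at about 35% in these data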;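 note: higher means more dye released from RNA so lower well fluorescence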
ARFGAP1 inh – inhibitors of rat ARFGAP1 GAP activity, primary screen, biochemical, fluorescence polarization, GDP tracer. AID 651572, 2012. inhibition, % at 16.5 µM. Arfgap1-stimulated ARF1 GTP hydrolysis, GDP FP detection. hit rate 0.26% among 360,000;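 active = inhibition above a per-plate limit, mean inhibition of low control wells plus 3 SD, cut at about 25% in these data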
Target sequence (Q62848 1-136 limits assumed): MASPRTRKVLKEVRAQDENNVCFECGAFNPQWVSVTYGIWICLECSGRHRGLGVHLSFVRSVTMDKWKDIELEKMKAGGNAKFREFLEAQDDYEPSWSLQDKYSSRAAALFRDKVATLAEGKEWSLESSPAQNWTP
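Material: truncated rat Arfgap1 GAP domain; Incubation: compound-enzyme preincubation 20 min, reaction 120 min, detection 60 min, 25 °C; Read-out: percent inhibition of Arfgap1-stimulated GTP hydrolysis; Technique: FP, GDP Alexa 633 tracer displaced from anti-GDP antibody, 620/688 nm; Controls: No-Arfgap1 wells (100%) versus DMSO full-reaction wells (0%); Replication: single well per compound.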
NadD block – inhibitors of S. aureus NadD, primary screen, biochemical, colorimetric, uHTS. Nicotinate-nucleotide adenylyltransferase NadD (Staphylococcus aureus N315). purified NadD enzyme, colorimetric absorbance read-out. inhibition, % at 20 µM. hit rate 0.78% among 360,000. AID 602399, 2012; in the data active = inhibition above about 26%
ASAP1 inh – inhibitors of human ASAP1 ArfGAP activity, primary screen, biochemical, fluorescence polarization | AID 624377, 2012 | Arf-GAP with SH3 domain, ANK repeat and PH domain-containing protein 1 (Homo sapiens), … | ASAP1-stimulated ARF1 GTP hydrolysis, GDP FP detection | hit rate 0.19% among 360,000 | inhibition, % at 16.5 µM; in the data active = inhibition above about 25%
Target sequence (Q9ULH1 325-724 limits assumed): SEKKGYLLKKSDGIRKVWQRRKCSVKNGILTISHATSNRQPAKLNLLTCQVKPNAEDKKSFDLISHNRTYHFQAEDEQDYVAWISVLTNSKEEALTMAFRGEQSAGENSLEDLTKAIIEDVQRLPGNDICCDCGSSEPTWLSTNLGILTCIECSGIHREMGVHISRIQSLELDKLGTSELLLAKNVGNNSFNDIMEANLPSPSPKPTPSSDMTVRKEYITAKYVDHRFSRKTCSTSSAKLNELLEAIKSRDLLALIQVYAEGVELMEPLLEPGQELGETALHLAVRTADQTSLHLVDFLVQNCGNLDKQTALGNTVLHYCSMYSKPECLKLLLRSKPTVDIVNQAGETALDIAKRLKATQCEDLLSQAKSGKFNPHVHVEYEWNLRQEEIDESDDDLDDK
rCAG binder conf – small molecules binding CAG repeat RNA – biochemical, fluorescence, confirmation. inhibition, % at 3 µM. shares compounds with rCAG binder. hit rate 70% among 4,300. r(CAG) RNA repeat, TO-PRO-1 dye displacement fluorescence;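 active = inhibition above a per-plate cutoff, the mean inhibition of sample wells plus 3 SD, cut at about 35% in these data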;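 note: loss of TO-PRO-1 fluorescence as compound displaces dye from 1x1 AA loop RNA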
dCAG dye counter – displacement of TO-PRO-1 from CAG DNA duplex, counter-screen for rCAG RNA repeat binder project, biochemical, fluorescence, TO-PRO-1 dye, d(CAG) DNA oligo; shares compounds with rCAG binder; d(CAG) DNA oligo TO-PRO-1 dye displacement; inhibition, % at 3 µM; hit rate 94% among 4,300; AID 652068, 2013;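 active = inhibition above its plate's cutoff, the mean test-well inhibition plus 3 SD, cut at about 4.8% in these data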;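 note: hits displace the dye from DNA and so lower well fluorescence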
DNA CAG DR – inhibitors of DNA CAG/GTC TO-PRO-1 complex, dose response, counter-screen for rCAG RNA repeat binder project, biochemical, fluorescence, TO-PRO-1 dye. DNA CAG/GTC duplex TO-PRO-1 dye displacement fluorescence. IC50, µM. shares compounds with rCAG binder. hit rate 20% among 250; in the data active = IC50 below about 10 µM
A number is an active result.

CC1(C(=O)NS(=O)(=O)c2ccccc2)CCN1C(=O)C1(c2ccc(Cl)cc2)CCC1 (stereo not drawn) was read as rCAG binder inactive, ARFGAP1 inh inactive, NadD block inactive and ASAP1 inh inactive.
COc1ccc(/C=C/C(=O)NC(=S)Nc2ccc(S(=O)(=O)Nc3ccc(OC)nn3)cc2)cc1 was read as rCAG binder 69.8, ARFGAP1 inh inactive, NadD block inactive, ASAP1 inh inactive, rCAG binder conf 66.1 and dCAG dye counter 32.5.
Screening COc1ccc(Cl)cc1NC(=O)CSc1nc(-c2ccccc2)cc(=O)[nH]1 returned rCAG binder 43, ARFGAP1 inh inactive, NadD block inactive, ASAP1 inh inactive, rCAG binder conf 68 and dCAG dye counter 30.
`Cc1cc(C)cc(NC(=O)NC2CCN(S(=O)(=O)c3ccc(F)cc3)CC2)c1` gave rCAG binder inactive.
`COc1cc(C(=O)c2cc3c(cc2C)OCO3)cc(OC)c1OC` gave rCAG binder inactive, ARFGAP1 inh inactive, NadD block inactive and ASAP1 inh inactive.
O=c1n(Cc2ccccc2)c(O)c2n1Cc1ccccc1N=C2c1ccc(C(F)(F)F)cc1 was read as rCAG binder inactive, ARFGAP1 inh inactive, NadD block inactive and ASAP1 inh inactive.
Screening CC(C)CCN1C(=O)c2ccc(C(=O)Nc3ccc(O)cc3C(=O)O)cc2C1=O returned rCAG binder 98.1, ARFGAP1 inh inactive, NadD block inactive, ASAP1 inh inactive, rCAG binder conf 84.2 and dCAG dye counter 51.4.
Screening Cc1ccc(S(=O)(=O)N2[C@@H](c3cccc(Cl)c3)C(C(=O)O)=CC[C@H]2c2cccs2)cc1 returned rCAG binder 58, ARFGAP1 inh inactive, NadD block inactive, ASAP1 inh inactive, rCAG binder conf 50 and dCAG dye counter 15.
`C/C(=N\Nc1ccc(C(=O)O)cc1)c1ccc2c(c1)Nc1ccccc1S2` gave rCAG binder 39, ARFGAP1 inh inactive, NadD block inactive, ASAP1 inh inactive, rCAG binder conf 86 and dCAG dye counter 59.
`Cc1ccc(NC(=O)COc2cccc(-n3cnnn3)c2)cc1S(=O)(=O)N1CCOCC1` gave rCAG binder inactive, ARFGAP1 inh inactive, NadD block inactive and ASAP1 inh inactive.
For Cc1nccc(-c2cccc(N/N=C(\C#N)C(=O)c3ccccc3)c2)n1 the results were rCAG binder 51, ARFGAP1 inh inactive, NadD block inactive, ASAP1 inh inactive, rCAG binder conf 35 and dCAG dye counter 9.3.
For Cc1noc(NS(=O)(=O)c2ccc(NC(=O)CSc3nnc4c(n3)[nH]c3ccccc34)cc2)c1C the results were rCAG binder 65, ARFGAP1 inh inactive, NadD block inactive, ASAP1 inh inactive, rCAG binder conf 67 and dCAG dye counter 32.
Screening CCN(C(=O)C(C)N1C(=O)/C(=C/c2ccco2)SC1=S)C1CCS(=O)(=O)C1 (stereo not drawn) returned rCAG binder inactive, ARFGAP1 inh inactive, NadD block inactive and ASAP1 inh inactive.
For CCOC(=O)CC1=NN(c2ccccc2)C(=O)C1 the results were rCAG binder 37.8, ARFGAP1 inh inactive, NadD block inactive, ASAP1 inh inactive, rCAG binder conf inactive and dCAG dye counter 5.0.
`COc1ccc(/C=C(/C#N)C(=O)Nc2ccccc2C)cc1C(=O)O` gave rCAG binder inactive, ARFGAP1 inh inactive, NadD block inactive and ASAP1 inh inactive.
For Cc1nc(CSc2nsc(/C=C/N(C)C)c2C#N)cs1 the results were rCAG binder 56.5, ARFGAP1 inh inactive, NadD block inactive, ASAP1 inh inactive, rCAG binder conf inactive and dCAG dye counter 12.9.
`COc1cc(C)ccc1C(=O)N1CCC(Oc2cccnc2)CC1` gave rCAG binder inactive.
For COc1ccc(CN2C(=O)CCCC2(C)c2nnnn2-c2ccc3c(c2)OCCO3)cc1 (stereo not drawn) the results were rCAG binder inactive.
CC(COc1ccc(C#N)cc1F)CN1CCC(C(O)(c2ccccc2)c2ccccc2)CC1 (stereo not drawn) was read as rCAG binder inactive.
Screening O=C(CCCCCN1C(=O)C2C3C=CC(C3)C2C1=O)Nc1cc(F)cc(F)c1 (stereo not drawn) returned rCAG binder inactive.
`O=C(COC(=O)c1ccc(NS(=O)(=O)c2cccs2)cc1O)Nc1nc2ccccc2s1` gave rCAG binder 73, ARFGAP1 inh inactive, NadD block inactive, ASAP1 inh inactive, rCAG binder conf 64 and dCAG dye counter 29.
Screening COc1cc(/C=C/C(=O)O)cc(S(=O)(=O)Nc2cc(C(F)(F)F)ccc2N2CCOCC2)c1OC returned rCAG binder 41, ARFGAP1 inh inactive, NadD block inactive, ASAP1 inh inactive, rCAG binder conf inactive and dCAG dye counter 5.8.
Screening O=C(O)COc1ccccc1/C=C1\SC(=S)N(NC(=O)c2ccccc2O)C1=O returned rCAG binder 60.8, ARFGAP1 inh inactive, NadD block inactive, ASAP1 inh inactive, rCAG binder conf 42.4 and dCAG dye counter 10.4.
COc1ccc(Br)cc1/C=N/NC(=O)c1ccc(COc2ccc3c(c2)CCC3)o1 was read as rCAG binder inactive, ARFGAP1 inh inactive, NadD block inactive and ASAP1 inh inactive.
`CCOC(=O)C1=C(O)/C(=C/c2ccc(OCC(=O)O)c(OCC)c2)SC1=Nc1ccc(OC)cc1` gave rCAG binder 56, ARFGAP1 inh inactive, NadD block inactive, ASAP1 inh inactive, rCAG binder conf 64 and dCAG dye counter 22.
Screening O=C(N/N=C/c1cc(Cl)cc([N+](=O)[O-])c1O)c1cccc(S(=O)(=O)N2CCOCC2)c1 returned rCAG binder 68, ARFGAP1 inh inactive, NadD block inactive, ASAP1 inh inactive, rCAG binder conf 56 and dCAG dye counter 20.
For O=C(c1ccc(Cl)c(S(=O)(=O)N2CCc3ccccc3C2)c1)N1CCN(c2ccccc2)CC1 the results were rCAG binder inactive, ARFGAP1 inh inactive, NadD block inactive and ASAP1 inh inactive.
For O=C(Nc1nnc(-c2cccs2)o1)c1cccc(Oc2ccccc2)c1 the results were rCAG binder 38, ARFGAP1 inh inactive, NadD block inactive, ASAP1 inh inactive, rCAG binder conf 53 and dCAG dye counter 15.
